In brackets after ≈: the same amount, converted by molar mass.
Tests used:
[1] = tested on: Mycobacterium tuberculosis; test: Antimicrobial activity against Mycobacterium tuberculosis H37Rv ATCC 27294 harboring pFCA-lux AB gene measured under aerobic condition after 8 days by luminescence analysis; format: functional; conditions: H37Rv ATCC 27294, 192 h
Procedure, shortened: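 MABA: replicating M. tb H37Rv exposed to compound aerobically for 8 days. […] Mean of at least two independent determinations ± SD.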

[2] = tested on: Mycobacterium tuberculosis; test: Antimicrobial activity against Mycobacterium tuberculosis H37Rv ATCC 27294 harboring pFCA-lux AB gene measured under anaerobic condition after 11 days by luminescence analysis; format: functional; conditions: H37Rv ATCC 27294, 264 h
Procedure, shortened: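 LORA: luminescence-based low-oxygen-recovery assay on nonreplicating M. tb, 11-day anaerobic exposure. MIC is the mean of at least two independent determinations ± SD.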

`O=C(N[C@@H]1COc2nc([N+](=O)[O-])cn2C1)c1cccc(OC(F)(F)F)c1` gave an MIC [1] of 4.9 µM (≈ 1.82 µg/mL) and an MIC [2] greater than 64 µM.

`O=C(N[C@@H]1COc2nc([N+](=O)[O-])cn2C1)OCc1ccc(-c2ccc(C(F)(F)F)nc2)cc1` showed an MIC [1] of 0.23 µM (≈ 0.107 µg/mL) and an MIC [2] of 4.7 µM (≈ 2.18 µg/mL).

For `O=C(N[C@@H]1COc2nc([N+](=O)[O-])cn2C1)OCc1ccc(OC(F)(F)F)cc1`, the MIC [1] was 0.15 µM (≈ 0.0603 µg/mL) and the MIC [2] was 11 µM (≈ 4.43 µg/mL).

`O=C(NCc1ccc(OC(F)(F)F)cc1)O[C@@H]1COc2nc([N+](=O)[O-])cn2C1` was tested, and the MIC [1] was 0.25 µM (≈ 0.101 µg/mL) and the MIC [2] was 17 µM (≈ 6.84 µg/mL).

Work on `O=[N+]([O-])c1cn2c(n1)OC[C@@H](NS(=O)(=O)c1ccccc1OC(F)(F)F)C2` yielded an MIC [1] greater than 64 µM and an MIC [2] greater than 64 µM.

With `O=[N+]([O-])c1cn2c(n1)OC[C@@H](NCc1ccc(OC(F)(F)F)cc1)C2` the MIC [1] was 0.22 µM (≈ 0.0788 µg/mL) and the MIC [2] was 5.3 µM (≈ 1.9 µg/mL).

`O=C(Nc1ccc(-c2ccc(F)nc2)cc1)N[C@@H]1COc2nc([N+](=O)[O-])cn2C1` gave an MIC [1] of 0.24 µM (≈ 0.0956 µg/mL) and an MIC [2] of 11 µM (≈ 4.38 µg/mL).

For `O=C(Nc1ccc(OC(F)(F)F)cc1)N[C@@H]1COc2nc([N+](=O)[O-])cn2C1`, the MIC [1] was 0.23 µM (≈ 0.0891 µg/mL) and the MIC [2] was 4.2 µM (≈ 1.63 µg/mL).

Compound `O=C(N[C@@H]1COc2nc([N+](=O)[O-])cn2C1)c1ccc(OC(F)(F)F)cc1` has an MIC [1] of 1.8 µM (≈ 0.67 µg/mL).

For `O=C(Nc1ccc(-c2ccc(F)cc2)cc1)O[C@@H]1COc2nc([N+](=O)[O-])cn2C1`, the MIC [1] was 1.3 µM (≈ 0.518 µg/mL) and the MIC [2] was 18 µM (≈ 7.17 µg/mL).

`O=[N+]([O-])c1cn2c(n1)OC[C@@H](NC(=S)Nc1ccc(OC(F)(F)F)cc1)C2` gave an MIC [1] of 8 µM (≈ 3.23 µg/mL) and an MIC [2] greater than 64 µM.

With `O=[N+]([O-])c1cn2c(n1)OC[C@@H](NS(=O)(=O)c1ccc(OC(F)(F)F)cc1)C2` the MIC [1] was 9.7 µM (≈ 3.96 µg/mL) and the MIC [2] was greater than 64 µM.

`CN(C(=O)O[C@@H]1COc2nc([N+](=O)[O-])cn2C1)c1ccc(OC(F)(F)F)cc1` was tested, and the MIC [1] was 0.21 µM (≈ 0.0845 µg/mL) and the MIC [2] was 5.4 µM (≈ 2.17 µg/mL).

In the case of `O=C(Cc1ccc(-c2ccc(OC(F)(F)F)cc2)cc1)N[C@@H]1COc2nc([N+](=O)[O-])cn2C1`, the MIC [1] is reported as 0.22 µM (≈ 0.102 µg/mL) and the MIC [2] is reported as 5 µM (≈ 2.31 µg/mL).

`CN(C(=O)c1ccccc1OC(F)(F)F)[C@@H]1COc2nc([N+](=O)[O-])cn2C1` was tested, and the MIC [1] was 45 µM (≈ 17.4 µg/mL) and the MIC [2] was greater than 64 µM.

`O=C(O[C@@H]1COc2nc([N+](=O)[O-])cn2C1)N1CC[C@H](Oc2ccc(OC(F)(F)F)cc2)C1` was tested, and the MIC [1] was 0.06 µM (≈ 0.0275 µg/mL) and the MIC [2] was 1.6 µM (≈ 0.733 µg/mL).

With `O=C(COc1ccc(OC(F)(F)F)cc1)N[C@@H]1COc2nc([N+](=O)[O-])cn2C1` the MIC [1] was 0.16 µM (≈ 0.0644 µg/mL) and the MIC [2] was 10 µM (≈ 4.02 µg/mL).

`O=[N+]([O-])c1cn2c(n1)OC[C@@H](OCc1cccc(OC(F)(F)F)c1)C2` gave an MIC [1] of 0.36 µM (≈ 0.129 µg/mL) and an MIC [2] of 2.1 µM (≈ 0.754 µg/mL).

With `O=C(N[C@@H]1COc2nc([N+](=O)[O-])cn2C1)OCc1ccc(-c2ccc(F)cc2)cc1` the MIC [1] was 0.085 µM (≈ 0.0351 µg/mL) and the MIC [2] was 4.2 µM (≈ 1.73 µg/mL).

Compound `O=C(CN[C@@H]1COc2nc([N+](=O)[O-])cn2C1)c1ccc(OC(F)(F)F)cc1` has an MIC [1] of 7.6 µM (≈ 2.94 µg/mL) and an MIC [2] greater than 64 µM.

`O=C(COc1ccc(-c2ccc(C(F)(F)F)nc2)cc1)N[C@@H]1COc2nc([N+](=O)[O-])cn2C1` was tested, and the MIC [1] was 0.69 µM (≈ 0.32 µg/mL) and the MIC [2] was 30 µM (≈ 13.9 µg/mL).

`O=C(COc1ccc(-c2ccc(F)cc2)cc1)N[C@@H]1COc2nc([N+](=O)[O-])cn2C1` was tested, and the MIC [1] was 0.17 µM (≈ 0.0701 µg/mL) and the MIC [2] was 26 µM (≈ 10.7 µg/mL).

For `O=C(N[C@@H]1COc2nc([N+](=O)[O-])cn2C1)OCc1ccc(-c2ccc(C(F)(F)F)cc2)cc1`, the MIC [1] was 0.08 µM (≈ 0.037 µg/mL) and the MIC [2] was 4.5 µM (≈ 2.08 µg/mL).

`O=[N+]([O-])c1cn2c(n1)OC[C@@H](NS(=O)(=O)c1cccc(OC(F)(F)F)c1)C2` was tested, and the MIC [1] was greater than 64 µM and the MIC [2] was greater than 64 µM.

`O=C(Nc1ccc(-c2ccnc(C(F)(F)F)c2)cc1)N[C@@H]1COc2nc([N+](=O)[O-])cn2C1` showed an MIC [1] of 0.36 µM (≈ 0.161 µg/mL) and an MIC [2] of 13 µM (≈ 5.83 µg/mL).

For `O=C(Nc1ccc(-c2ccc(C(F)(F)F)nc2)cc1)N[C@@H]1COc2nc([N+](=O)[O-])cn2C1`, the MIC [1] was 0.17 µM (≈ 0.0762 µg/mL) and the MIC [2] was 17 µM (≈ 7.62 µg/mL).

For `O=[N+]([O-])c1cn2c(n1)OC[C@@H](OCc1ccccc1OC(F)(F)F)C2`, the MIC [1] was 1.8 µM (≈ 0.647 µg/mL) and the MIC [2] was 8.6 µM (≈ 3.09 µg/mL).

Compound `O=C(NCc1ccc(-c2ccc(C(F)(F)F)cc2)cc1)N[C@@H]1COc2nc([N+](=O)[O-])cn2C1` has an MIC [1] of 0.32 µM (≈ 0.148 µg/mL) and an MIC [2] greater than 32 µM.

`O=[N+]([O-])c1cn2c(n1)OC[C@@H](OCc1ccc(-c3ccc(OC(F)(F)F)cc3)cc1)C2` gave an MIC [1] of 0.35 µM (≈ 0.152 µg/mL).

`O=C(N[C@@H]1COc2nc([N+](=O)[O-])cn2C1)Oc1ccc(OC(F)(F)F)cc1` gave an MIC [1] greater than 64 µM and an MIC [2] of 64 µM (≈ 24.8 µg/mL).

Compound `O=C(Cc1ccc(-c2ccc(F)cc2)cc1)N[C@@H]1COc2nc([N+](=O)[O-])cn2C1` has an MIC [1] of 0.33 µM (≈ 0.131 µg/mL) and an MIC [2] of 11 µM (≈ 4.36 µg/mL).

For `O=C(NCc1ccc(-c2ccc(F)cc2)cc1)O[C@@H]1COc2nc([N+](=O)[O-])cn2C1`, the MIC [1] was 0.11 µM (≈ 0.0454 µg/mL) and the MIC [2] was 4.5 µM (≈ 1.86 µg/mL).

With `O=C(Nc1ccc(-c2ccc(C(F)(F)F)nc2)cc1)O[C@@H]1COc2nc([N+](=O)[O-])cn2C1` the MIC [1] was 0.25 µM (≈ 0.112 µg/mL) and the MIC [2] was 4.1 µM (≈ 1.84 µg/mL).

`O=C(Nc1ccc(-c2ccc(C(F)(F)F)cc2)cc1)O[C@@H]1COc2nc([N+](=O)[O-])cn2C1` gave an MIC [1] of 0.055 µM (≈ 0.0247 µg/mL) and an MIC [2] greater than 32 µM.

Source: ChEMBL document CHEMBL1944507, “Structure-activity relationships for amide-, carbamate-, and urea-linked analogues of the tuberculosis drug (6S)-2-nitro-6-{[4-(trifluoromethoxy)benzyl]oxy}-6,7-dihydro-5H-imidazo[2,1-b][1,3]oxazine (PA-824)” (J Med Chem, 2012)
